Assay outcomes as filed in PubChem BioAssay.
UCH37 DUB inh – blocks the human deubiquitinase UCH37; hit rate 0.33% among 330,000; Q9Y5K5; inhibition, % (concentration not given with the values); purified proteasome/UCH37, Ub-AMC cleavage fluorescence;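 active means mean inhibition over replicate wells above about 20%, limit read from the data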
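Reagent: Ub-AMC substrate; assay system: Proteasome-associated human UCH37 deubiquitinase; controls: no-proteasome and no-compound wells; read-out: % inhibition of Ub-AMC cleavage fluorescence; timing: 30 min preincubation with enzyme, 25 min cleavage at room temperature; signal: AMC fluorescence from Ub-AMC cleavage, excitation 355 nm, emission 460 nm; buffer or medium: Tris-HCl pH 7.4 plus ovalbumin, ATP-MgCl2, DTT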
AHR act – activates the human aryl hydrocarbon receptor | P35869 | AHR-responsive luciferase reporter cells, luminescence | activation, % at 5 µM | hit rate 2.5% among 320,000 | AID 2796; in the data active means activation above about 47%
APOBEC3A inh – inhibitors of human APOBEC3A DNA deaminase | P31941 | recombinant A3A, FAM/TAMRA ssDNA deamination fluorescence | inhibition, % at 20 µM | hit rate 0.41% among 330,000 | AID 493011;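 active means at least 40% inhibition at 20 µM here, with at most 30% in a related deaminase screen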
A3G deaminase – APOBEC3G (human) deaminase inhibition; Q9HC16; inhibition, % at 20 µM; recombinant A3G, ssDNA deamination FAM/TAMRA fluorescence; AID 493012; hit rate 0.28% among 330,000;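 active means inhibition of at least 40% at 20 µM, with no more than 30% in the related APOBEC3A deaminase screen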
Arr AP2 block – human beta-arrestin and AP2 interaction inhibition; FITC-arrestin peptide / GST-AP2 beads, flow cytometry; AP2 beta2 appendage carries R879A mutation; inhibition, % at 10 µM; hit rate 0.31% among 340,000; AID 504490;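 active means inhibition above a set limit, near 3 SD of compounds lacking own fluorescence, cut at about 54% in these data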
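Material – AP2 appendage R879A on GSH beads · Buffer or medium – PBS with 0.05% Tween 20 and 0.1% BSA · Probe or stimulus – fluorescein-tagged arrestin peptide at 50 nM final · Incubation – compound with beads 12 min RT, then probe 1 h RT · Detection – high-throughput flow cytometry of beads, ex 488, em 535 nm · Evaluation – percent response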
PolyA inhibitor – yeast polyadenylation inhibition; S. cerevisiae SKY197-pL101 polyadenylation reporter, beta-gal luminescence; efflux-impaired pdr1/pdr3 knockout yeast; score 100 = 6 SD above DMSO; activity score, % at 12 µM; hit rate 0.02% among 300,000;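 active means lowest replicate activity score at least 50, where 100 means six control SD above control mean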;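 further: yeast exposed to compound for 9 h at 30 °C; higher score means more reporter readthrough which indicates perturbed polyadenylation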
Arr-AP2 CP1 – inhibitors of human beta-arrestin and AP2 interaction | hit rate 2% among 1,300 | shares compounds with Arr AP2 block | AID 504908 | inhibition, % at 10 µM | GST-AP2 beads, FITC arrestin peptide binding, flow cytometry; GST-fused beta2-adaptin appendage, R879A mutant;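 active means inhibition above a set limit, roughly 3 SD of non-fluorescent compound noise, cut at about 38% in these data; inactive means inhibition at or below that limit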;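 further: loss of bead fluorescence from 50 nM FITC arrestin peptide bound to appendage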
Target sequence (P63010 whole entry, looked up, the tested form may be a part, one chain of several): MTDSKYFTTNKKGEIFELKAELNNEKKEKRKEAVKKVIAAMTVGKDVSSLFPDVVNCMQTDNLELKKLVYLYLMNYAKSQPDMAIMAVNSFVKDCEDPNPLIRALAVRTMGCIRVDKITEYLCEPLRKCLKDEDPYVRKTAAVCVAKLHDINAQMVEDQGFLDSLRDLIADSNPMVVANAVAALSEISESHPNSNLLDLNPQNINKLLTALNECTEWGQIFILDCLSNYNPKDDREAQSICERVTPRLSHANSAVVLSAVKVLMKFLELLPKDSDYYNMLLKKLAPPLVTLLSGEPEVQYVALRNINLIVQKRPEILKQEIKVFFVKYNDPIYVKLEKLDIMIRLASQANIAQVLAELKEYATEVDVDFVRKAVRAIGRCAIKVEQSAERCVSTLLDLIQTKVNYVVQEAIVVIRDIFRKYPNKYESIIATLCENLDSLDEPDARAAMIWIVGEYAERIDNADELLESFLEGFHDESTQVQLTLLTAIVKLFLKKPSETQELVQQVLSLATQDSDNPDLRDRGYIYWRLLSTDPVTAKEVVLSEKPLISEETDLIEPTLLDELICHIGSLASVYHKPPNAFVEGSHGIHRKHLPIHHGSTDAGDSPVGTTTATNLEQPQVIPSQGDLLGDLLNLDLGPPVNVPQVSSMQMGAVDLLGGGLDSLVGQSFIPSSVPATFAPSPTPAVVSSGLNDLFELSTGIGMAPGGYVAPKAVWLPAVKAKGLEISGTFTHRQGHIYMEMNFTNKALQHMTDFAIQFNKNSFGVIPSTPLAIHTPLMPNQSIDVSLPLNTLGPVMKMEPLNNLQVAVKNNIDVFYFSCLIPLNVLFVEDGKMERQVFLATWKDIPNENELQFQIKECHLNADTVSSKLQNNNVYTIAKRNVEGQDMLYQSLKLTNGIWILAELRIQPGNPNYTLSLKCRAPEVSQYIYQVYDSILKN
GST-FITC bead – counter-screen for beta-arrestin AP2 inhibitors: GST-GSH bead binding | GST-fluorescein binding to GSH beads, fluorescence | shares compounds with Arr AP2 block | inhibition, % at 10 µM | hit rate 2% among 1,300;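 active means inhibition above 50%, about 3 SD of the inhibition seen with non-fluorescent compounds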;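 further: fluorescein maleimide labelled GST captured on 4 micron glutathione beads; higher means more loss of bead fluorescence from quenching or blocked binding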
Numbers stand for hits; 0 = inactive; - = not tested or not shown. This is a sample that favours compounds with a hit; in the whole collection about 3.4% have one here.

SMILES	UCH37 DUB inh	AHR act	APOBEC3A inh	A3G deaminase	Arr AP2 block	PolyA inhibitor	Arr-AP2 CP1	GST-FITC bead
CCOc1ccc(C(C)=O)cc1N1C(=O)C2C3C=CC(O3)C2C1=O (stereo unspecified)	0	0	0	49.4	78.1	0	0	0
Cc1ccc(-c2nnn3c2nc(Cl)c2ccccc23)cc1	-	-	-	-	0	0	-	-
COc1ccc(/C=N\N=C2/SC(CC(=O)O)C(=O)N2c2ccc(O)cc2)cc1 (stereo unspecified)	-	0	0	0	56	0	0	0
CC(=NNC(=O)CNC(=O)COc1ccccc1)c1ccc(Cl)cc1	0	-	-	-	-	-	-	-
O=C(CNS(=O)(=O)c1ccccc1)OCC(=O)c1c[nH]c2ccccc12	0	47	0	0	76	-	0	0
Cc1ccc(C=Nn2c(C)cc(C)c(C#N)c2=O)cc1	0	-	-	-	-	-	-	-
CC1CCCCN1C(=O)COc1ccc(S(=O)(=O)N2CCCC2)cc1[N+](=O)[O-] (stereo unspecified)	0	0	0	0	0	-	-	-
O=C(C1CCCC1)N1CCCC(Nc2ccc(F)cc2)C1 (stereo unspecified)	0	0	0	0	0	0	-	-
COc1ccc(C(=NOC(C)=O)c2nccc3cc(OC)c(OC)cc23)cc1OC	0	-	-	-	-	-	-	-
COc1cccc(CN(C)CC(=O)Nc2cc3oc4ccccc4c3cc2OC)c1	0	0	0	0	0	0	0	0
Cc1[nH]c2ccccc2c1C=NNC(=O)CNC(=O)Cc1ccccc1	0	-	-	-	-	-	-	-
Nc1nc(NCc2ccccc2)nc(NCCO)c1[N+](=O)[O-]	0	0	0	0	56	0	0	0
CCCCCC(=O)NN=Cc1ccccc1[N+](=O)[O-]	0	-	-	-	-	-	-	-
C/C(=N/Nc1ccccc1C(=O)O)c1cccs1	-	0	0	0	0	0	-	-
COc1ccc(C(=O)Nc2ccc(C)c(S(=O)(=O)N3CCOCC3)c2)cc1S(=O)(=O)N1CCCC1	0	-	-	-	0	-	-	-
COc1cc(C(=O)Nc2cccc3cccnc23)cc(OC)c1OC	0	0	0	0	0	0	-	-
C=C(C)CNC(=S)NN=Cc1ccco1	0	-	-	-	-	-	-	-
Cc1ccc(CN2CCN(N=Cc3cc(Br)cc(Br)c3O)CC2)cc1	0	-	-	-	-	-	-	-
COc1cccc(C=Nn2c(=S)n(C)c3ccccc32)c1OC	0	-	-	-	-	-	-	-
O=C(c1ccc(S(=O)(=O)NCc2ccco2)cc1)N1CCN(Cc2ccccc2F)CC1	0	-	0	0	0	-	0	0
O=C1NC2(CCCCC2)C(=O)N1N=Cc1ccccc1Br	0	-	-	-	-	-	-	-
COc1ccc(NC(=O)CC(C)CC(=O)NCc2ccccc2)c(OC)c1 (stereo unspecified)	0	0	0	0	61.5	0	0	0
COc1ccc(S(=O)(=O)Nc2c(C(=O)O)[nH]c3ccccc23)cc1	0	0	0	0	0	0	-	-
C(=N\n1cnnc1)/c1ccc(N2CCOCC2)s1	-	0	0	0	92	0	0	0
COc1ccc(OC)c(NC(=O)Nc2cnccn2)c1	0	-	0	0	56	0	0	0
SMILES	UCH37 DUB inh	AHR act	APOBEC3A inh	A3G deaminase	Arr AP2 block	PolyA inhibitor	Arr-AP2 CP1	GST-FITC bead
COc1ccc(C(=O)N=c2sccn2C)cc1	0	0	0	0	0	0	-	-
COc1ccc(C=NNc2ncc(-c3ccccc3)cn2)c(OC)c1	0	-	-	-	-	-	-	-
COc1ccc(C2=NCN(c3ccc(C)cc3)C(=S)N2)cc1	0	0	0	0	80	0	0	0
O=C(NN=Cc1ccc2ccccc2c1)c1ccc(COc2ccc3c(c2)CCC3)o1	0	-	-	-	-	-	-	-
CCCS(=O)(=O)c1nc(S(=O)(=O)c2ccc(C)cc2)c(N2CCC(C(N)=O)CC2)s1	0	0	0	0	61	0	0	0
O=C(Nc1ccc(F)cc1)N(CCCN1CCOCC1)Cc1cc2cc3c(cc2[nH]c1=O)OCO3	0	0	0	0	68	0	0	0
O=c1cnnc(NN=CC2CC=CCC2)[nH]1 (stereo unspecified)	0	-	-	-	-	-	-	-
Cn1cccc1C=NNC(=O)Cn1cnc2ccccc21	0	-	-	-	-	-	-	-
COc1ccccc1C(O)P(=O)(OC1CCCCC1)OC1CCCCC1 (stereo unspecified)	0	0	0	0	54.7	0	0	0
NC1=NCC(O)=C1c1nc2ccccc2[nH]1	0	0	0	0	65.6	0	0	0
COc1cc2c(cc1NC(=O)CSc1ccc(Cl)cc1)oc1ccccc12	0	0	0	0	0	0	0	0
O=C(Cn1ccnc1)c1ccc(Cl)cc1	0	0	0	0	55	0	0	0
c1ccc2c(c1)c1ccccc1n2CN1CCOCC1	0	0	0	0	83	0	0	0
CN1CCN(S(=O)(=O)c2cc([N+](=O)[O-])ccc2N/N=C/c2ccc(Cl)cc2)CC1	-	0	0	0	98	0	0	0
CCCc1cc(=O)n2[nH]c(NCc3c(Cl)cccc3Cl)nc2n1	0	0	0	0	0	0	-	-
O=C(Nc1ccc(F)cc1)Nc1cnccn1	0	0	0	0	0	0	0	0
O=C1N/C(=C/c2cccn2-c2ccc(F)cc2)C(=O)N1Cc1ccccc1F	0	0	0	0	105.2	0	0	0
COc1ccc(/C=C2\CCCC3C2=NN(C(=O)CSc2ncn[nH]2)C3c2ccc(OC)cc2)cc1 (stereo unspecified)	0	0	0	0	0	0	-	-
CCOC(=O)C1CCN(c2cc3c(cc2NC(=O)c2ccccc2Cl)n(C)c(=O)n3C)CC1	0	0	0	0	0	0	0	0
COc1ccc(CCN(C)C(=O)c2cc(-c3ccccc3)nc3ccc(C)cc23)cc1OC	0	0	0	0	67	0	0	0
COC(=O)Cc1ccc(NC(=S)N2CCN(C)CC2)cc1	0	0	0	0	0	0	-	-
COCc1ccc(CN2CCC(C(=O)Nc3cccc(-c4cccc(Cl)c4)c3)CC2)o1	0	0	0	0	56.6	0	0	0
COc1ccc(C(=O)COC(=O)c2ccccn2)cc1OC	0	0	0	0	56	-	0	0
Cc1ccc2cc(C=NNc3ccc(C(=O)O)cc3)c(Cl)nc2c1	0	-	-	-	-	-	-	-
CC(C)Cn1nc(NS(=O)(=O)c2cccc3nonc23)c2cc3ccccc3nc21	0	0	0	0	0	0	-	-
